Measured values from ChEMBL document CHEMBL1152414, “Synthesis, antimalarial activity and cytotoxicity of substituted 3,6-diphenyl-[1,2,4,5]tetraoxanes” (Bioorg Med Chem, 2009).

Legend:
[1] = Selectivity index, ratio of IC50 for african green monkey (Cercopithecus aethiops) Vero cells to IC50 for chloroquine-sensitive Plasmodium falciparum D6; type: toxicity, cell-based; conditions: read-out: Ratio IC50
Outline: (§1)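 Selectivity index is Vero cytotoxicity IC50 (Neutral Red, 48 h) divided by P. falciparum D6 or W2 IC50 (parasite LDH, 72 h).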

[2] = Selectivity index, ratio of IC50 for african green monkey (Cercopithecus aethiops) Vero cells to IC50 for chloroquine-resistant Plasmodium falciparum W2; type: toxicity, cell-based; conditions: read-out: Ratio IC50; outline: as §1
Vero [3] = assay: Cytotoxicity against african green monkey Vero cells upto 16.72 uM after 48 hrs by neutral red assay; type: cell-based; conditions: chlorocebus sabaeus
Outline: (§2)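 Vero monkey kidney cells seeded at 25,000 cells/well and grown 24 h, then exposed to samples at several concentrations for 48 h. Viable cells counted by Neutral Red uptake. IC50 taken from dose-response curves; doxorubicin run as positive control.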

Plasmodium falciparum [4] = assay: Antimalarial activity after 72 hrs against chloroquine-sensitive Plasmodium falciparum D6 by Malstat LDH activity; type: functional, organism-based; conditions: D6, 72 h
Outline: (§3)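 P. falciparum (D6 or W2) infected red cell suspension at 2% parasitemia and 2% hematocrit in RPMI 1640 with 10% human serum and amikacin, added to serially diluted samples. Incubated 72 h at 37 °C under 90% N2/5% O2/5% CO2. Parasite LDH read with Malstat reagent and NBT/PES, acetic acid stop, 650 nm. IC50 taken from dose-response curves; artemisinin and chloroquine run as controls.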

Plasmodium falciparum [5] = assay: Antimalarial activity after 72 hrs against chloroquine-resistant Plasmodium falciparum W2 by Malstat LDH activity; type: functional, organism-based; conditions: W2, 72 h; outline: as §3
Vero [6] = assay: Cytotoxicity against african green monkey Vero cells upto 30 uM after 48 hrs by neutral red assay; type: cell-based; conditions: chlorocebus sabaeus; outline: as §2
SK-MEL = assay: Cytotoxicity human SK-MEL cells upto 30 uM after 48 hrs by neutral red assay; type: cell-based
[7] = Cytotoxicity pig LLC-PK11 cells upto 30 uM after 48 hrs by neutral red assay; type: cell-based, Sus scrofa; conditions: llc-pk11, 48 h
KB = assay: Cytotoxicity human KB cells upto 30 uM after 48 hrs by neutral red assay; type: cell-based
SK-OV-3 = assay: Cytotoxicity human SKOV3 cells upto 30 uM after 48 hrs by neutral red assay; type: cell-based; conditions: sk-ov-3, 48 h
BT-549 = assay: Cytotoxicity human BT549 cells upto 30 uM after 48 hrs by neutral red assay; type: cell-based; conditions: bt-549, 48 h

Row | Structure (SMILES) | selectivity ratio [1] | selectivity ratio [2] | Activity (Vero [3]) | IC50 (Plasmodium falciparum [4]) | IC50 (Plasmodium falciparum [5]) | Activity (Vero [6]) | Activity (SK-MEL) | Activity [7] | Activity (KB) | Activity (SK-OV-3) | Activity (BT-549)
1 | CC(C)(C)c1ccc(C2OOC(c3ccc(C(C)(C)C)cc3)OO2)cc1 (stereo not drawn) | > 6.1 | > 3.4 | Non-toxic | 2190 nM | 3930 nM |  |  |  |  |  | 
2 | Cc1ccc(C2OOC(c3ccc(C(C)C)cc3)OO2)cc1 (stereo not drawn) | > 26.4 | > 20.9 | Non-toxic | 590 nM | 770 nM |  |  |  |  |  | 
3 | CCCc1ccc(C2OOC(c3ccc(CCC)cc3)OO2)cc1 (stereo not drawn) | > 23.8 | > 19 | Non-toxic | 610 nM | 760 nM | Non-toxic | Non-toxic | Non-toxic | Non-toxic | Non-toxic | Non-toxic
4 | CCCCc1ccc(C2OOC(c3ccc(CCCC)cc3)OO2)cc1 (stereo not drawn) | > 3.7 | > 2.8 | Non-toxic | 3650 nM | 4770 nM |  |  |  |  |  | 
5 | CCc1ccc(C2OOC(c3ccc(C)cc3)OO2)cc1 (stereo not drawn) | > 43.6 | > 36.7 | Non-toxic | 380 nM | 450 nM |  |  |  |  |  | 
6 | Cc1ccc(C2OOC(c3ccc(C(C)(C)C)cc3)OO2)cc1 (stereo not drawn) | > 25.1 | > 19 | Non-toxic | 600 nM | 790 nM |  |  |  |  |  | 
7 | COc1ccc(C2OOC(c3ccc(C)cc3)OO2)cc1 (stereo not drawn) | > 21.6 | > 15.4 | Non-toxic | 760 nM | 1080 nM |  |  |  |  |  | 
8 | CC(C)c1ccc(C2OOC(c3ccc(C(C)C)cc3)OO2)cc1 (stereo not drawn) | > 21.6 | > 14 | Non-toxic | 670 nM | 1030 nM | Non-toxic | Non-toxic | Non-toxic | Non-toxic | Non-toxic | Non-toxic
9 | CCc1ccc(C2OOC(c3ccc(CC)cc3)OO2)cc1 (stereo not drawn) | > 15.9 | > 15.9 | Non-toxic | 990 nM |  | Non-toxic | Non-toxic | Non-toxic | Non-toxic | Non-toxic | Non-toxic
10 | Cc1ccc(C2OOC(c3ccccc3C)OO2)cc1 (stereo not drawn) | > 5.7 | > 7.9 | Non-toxic | 3050 nM | 2200 nM |  |  |  |  |  | 
11 | Cc1cccc(C2OOC(c3ccccc3C)OO2)c1 (stereo not drawn) | > 17 | > 12.9 | Non-toxic | 1030 nM | 1360 nM |  |  |  |  |  | 
12 | COc1ccc(C2OOC(c3ccc(C(C)C)cc3)OO2)cc1 (stereo not drawn) | > 1.9 | > 2.6 | Non-toxic | 7900 nM | 5690 nM |  |  |  |  |  | 
13 | CCc1ccc(C2OOC(c3ccc(C(C)(C)C)cc3)OO2)cc1 (stereo not drawn) | > 2.6 | > 4 | Non-toxic | 5480 nM | 3650 nM |  |  |  |  |  | 
14 | CCCc1ccc(C2OOC(c3ccc(C)cc3)OO2)cc1 (stereo not drawn) | > 7.9 | > 14.9 | Non-toxic | 1990 nM | 1060 nM |  |  |  |  |  | 
15 | Cc1ccc(C2OOC(c3ccc(C=O)cc3)OO2)cc1 (stereo not drawn) |  |  | Non-toxic |  |  |  |  |  |  |  | 
16 | CCCc1ccc(C2OOC(c3ccc(OC)cc3)OO2)cc1 (stereo not drawn) | > 15.8 | > 22.7 | Non-toxic | 940 nM | 660 nM |  |  |  |  |  | 
17 | CCCc1ccc(C2OOC(c3ccc(C(C)C)cc3)OO2)cc1 (stereo not drawn) | > 15.4 | > 18.3 | Non-toxic | 960 nM | 800 nM |  |  |  |  |  | 
18 | CCc1ccc(C2OOC(c3cccc(C)c3)OO2)cc1 (stereo not drawn) | > 47.6 | > 29.8 | Non-toxic | 350 nM | 560 nM |  |  |  |  |  | 
19 | CCc1ccc(C2OOC(c3ccc(C(C)C)cc3)OO2)cc1 (stereo not drawn) | > 34 | > 26.4 | Non-toxic | 450 nM | 570 nM |  |  |  |  |  | 
20 | Cc1ccc(C2OOC(c3ccccc3)OO2)cc1 (stereo not drawn) | > 19.8 | > 17 | Non-toxic | 930 nM | 1080 nM |  |  |  |  |  | 
21 | COc1ccc(C2OOC(c3cccc(C)c3)OO2)cc1 (stereo not drawn) | > 39.7 | > 26.4 | Non-toxic | 420 nM | 620 nM |  |  |  |  |  | 
22 | Cc1ccc(C2OOC(c3cccc(C)c3)OO2)cc1 (stereo not drawn) | > 25.1 | > 17 | Non-toxic | 670 nM | 1030 nM |  |  |  |  |  | 
23 | Cc1cccc(C2OOC(c3ccccc3)OO2)c1 (stereo not drawn) | > 36.8 | > 39.7 | Non-toxic | 500 nM | 460 nM |  |  |  |  |  | 
24 | CCCc1ccc(C2OOC(c3ccc(C(C)(C)C)cc3)OO2)cc1 (stereo not drawn) | > 3.4 | > 5.3 | Non-toxic | 4090 nM | 2630 nM |  |  |  |  |  | 
25 | COc1ccc(C2OOC(c3ccc(C(C)(C)C)cc3)OO2)cc1 (stereo not drawn) | > 26.4 | > 22.7 | Non-toxic | 540 nM | 640 nM |  |  |  |  |  | 
26 | CC(C)c1ccc(C2OOC(c3ccc(C(C)(C)C)cc3)OO2)cc1 (stereo not drawn) | > 1 | > 1.5 | Non-toxic | 13900 nM | 9340 nM |  |  |  |  |  | 
27 | C[C@@H]1CC[C@H]2[C@@H](C)C(=O)O[C@@H]3O[C@@]4(C)CC[C@@H]1[C@]32OO4 [ARTEMISININ] | > 476 | > 1400 | Non-toxic |  | 15 nM |  |  |  |  |  | 
28 | CCN(CC)CCCC(C)Nc1ccnc2cc(Cl)ccc12 (stereo not drawn) [CHLOROQUINE] |  |  | Non-toxic |  |  |  |  |  |  |  | 
